Measured values reported in publication PMC3878182 (Xenobiotica; the fate of foreign compounds in biological …, 2013).

Tests used:
liver tissue slices [1] = experiment: Formation of hydroxylated PCB 136 metabolites in liver tissue slices; type: in vitro ADME, Sprague-Dawley rats; conditions: for Metabolite formation, slices / Metabolite formation, medium: 2 h; for Metabolite as percent of ΣOH-PCB: slices plus medium
liver tissue slices [2] = experiment: Enantioselective analysis; type: in vitro ADME, Sprague-Dawley rats; conditions: for Enantiomeric enrichment: liver slices from PB- and DEX-treated male and female rats incubated with racemic PCB 136
Outline: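 Liver slices from PB- or DEX-pretreated rats, two per vial in 2 mL K-H buffer, were incubated with racemic test compound (final 5 μM, from DMSO) for 2 h at 37 °C under 5% CO2/95% air in a dynamic system. Triplicate incubations were run per animal. Hydroxylated metabolites were methylated; atropisomers were separated on Chirasil-Dex (5-OH) or Cyclosil-B (4-OH) columns. EF = Area E(2)/(Area E(1) + Area E(2)).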

ryanodine receptor (RyR) = conditions: enantioselective; ref Pessah et al., 2009; cited from earlier work
[3] = Effect of inducer treatment on body and liver weights of rats; type: in vivo, Sprague-Dawley rats; conditions: i.p. inducer treatment
liver tissue slices [4] = experiment: Liver slice viability; type: cell-based, Sprague-Dawley rats; conditions: 2 h
Outline: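 Liver slices came from adult rats, either naive or pretreated with PB or DEX, taken 24 h after the last dose into cold Krebs-Henseleit buffer, pH 7.5. Two slices per vial in 2 mL buffer received test compound (final 5 μM) or DMSO, 2 h, 37 °C, 5 % CO2/95 % air. LDH in medium and homogenate gave % release = A1×D1/(A1×D1+A2×D2); viable was <30 %.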

CYP1A2 = experiment: Hepatic P450 transcript levels; type: in vivo, Sprague-Dawley rats
[5] = test system: hippocampal slice cultures; experiment: LDH release in hippocampal slice cultures; type: cell-based, Sprague Dawley rats (PND4 pups); conditions: ethanol 200 mM, 14 d exposure
Outline: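 Hippocampi from PND4 pups of timed-pregnant Sprague Dawley rats were cultured as slices. From 5 DIV, racemic test compound or vehicle (0.1 % DMSO) was added to 1 mL medium, renewed every 2 days for 14 days. LDH release was measured with a membrane-integrity fluorescence kit. Mean ± SEM, n = 2 wells per group.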

[6] = test system: hippocampal slice cultures; experiment: Propidium iodide; type: cell-based, Sprague Dawley rats (PND4 pups); conditions: glutamate 20 mM, positive control, 3 d exposure
[7] = DEX-treated female rats, PCB 136 5 μM (10 nmol)
[8] = DEX-treated female rats, PCB 136 5 μM
[9] = DEX-treated male rats, PCB 136 5 μM (10 nmol)
[10] = DEX-treated male rats, PCB 136 5 μM
[11] = PB-treated female rats, PCB 136 5 μM (10 nmol)
[12] = PB-treated female rats, PCB 136 5 μM
[13] = PB-treated male rats, PCB 136 5 μM (10 nmol)
[14] = PB-treated male rats, PCB 136 5 μM (10 nmol), ND, not detected
[15] = PB-treated male rats, PCB 136 5 μM
[16] = naïve control (CTL) female rats, PCB 136 5 μM (10 nmol), ND, not detected
[17] = naïve control (CTL) female rats, PCB 136 5 μM, ND, not detected
[18] = naïve control (CTL) female rats
[19] = naïve control (CTL) male rats, PCB 136 5 μM (10 nmol), ND, not detected
[20] = naïve control (CTL) male rats, PCB 136 5 μM, ND, not detected

Row | SMILES | Metabolite formation, slices (liver tissue slices [1]; [7]) [pmol] | Metabolite formation, slices (liver tissue slices [1]; [8]) [ng/mg protein] | Metabolite as percent of ΣOH-PCB (liver tissue slices [1]; DEX-treated female rats) [%] | Metabolite formation, slices (liver tissue slices [1]; [9]) [pmol] | Metabolite formation, slices (liver tissue slices [1]; [10]) [ng/mg protein] | Metabolite as percent of ΣOH-PCB (liver tissue slices [1]; DEX-treated male rats) [%] | Metabolite formation, slices (liver tissue slices [1]; [11]) [pmol] | Metabolite formation, slices (liver tissue slices [1]; [12]) [ng/mg protein] | Metabolite as percent of ΣOH-PCB (liver tissue slices [1]; PB-treated female rats) [%] | Metabolite formation, slices (liver tissue slices [1]; [13]) [pmol] | Metabolite formation, slices (liver tissue slices [1]; [15]) [ng/mg protein] | Metabolite as percent of ΣOH-PCB (liver tissue slices [1]; PB-treated male rats) [%] | Enantiomeric enrichment (liver tissue slices [2]) | other results
1 | Oc1c(O)c(Cl)c(-c2c(Cl)ccc(Cl)c2Cl)c(Cl)c1Cl [4,5-diOH-PCB 136, 2,2′,3,3′,6,6′-hexachlorobiphenyl-4,5-diol] | 3 ± 1 | 0.1 ± 0.0 | 1.3 ± 0.3 | 6 ± 2 | 0.1 ± 0.0 | 0.9 ± 0.3 | 6 ± 3 | 0.1 ± 0.1 | 1.0 ± 0.4 | 32 ± 15 | 0.6 ± 0.3 | 5.6 ± 3.6 |  | Metabolite formation, medium (liver tissue slices [1]; [14]): 24 ± 34 pmol; Metabolite level in tissue slices (liver tissue slices [1]; tissue slices from CTL rats): below the detection limit
2 | Oc1cc(Cl)c(-c2c(Cl)ccc(Cl)c2Cl)c(Cl)c1Cl [4-OH-PCB 136, 2,2′,3,3′,6,6′-hexachlorobiphenyl-4-ol] | 24 ± 19 | 0.5 ± 0.3 | 7.7 ± 3.5 | 26 ± 5 | 0.4 ± 0.1 | 4.3 ± 0.7 | 30 ± 4 | 0.7 ± 0.0 | 5.8 ± 1.0 | 15 ± 5 | 0.3 ± 0.1 | 1.5 ± 0.2 |  | 4-OH-PCB 136 levels relative to 5-OH-PCB 136 levels (times higher) (liver tissue slices [1]; liver slices from female CTL rats): approximately 3 times; Metabolite formation, slices (liver tissue slices [1]; [16]): 33 ± 4 pmol; Metabolite formation, slices (liver tissue slices [1]; [17]): 0.7 ± 0.1 ng/mg protein; Metabolite as percent of ΣOH-PCB (liver tissue slices [1]; [18]): 75 ± 16%; Metabolite formation, slices (liver tissue slices [1]; [19]): 60 ± 30 pmol; Metabolite formation, slices (liver tissue slices [1]; [20]): 1.0 ± 0.5 ng/mg protein; Metabolite as percent of ΣOH-PCB (liver tissue slices [1]; naïve control (CTL) male rats): 57 ± 5%
3 | Oc1cc(Cl)c(Cl)c(-c2c(Cl)ccc(Cl)c2Cl)c1Cl [5-OH-PCB 136, 2,2′,3,3′,6,6′-hexachlorobiphenyl-5-ol] | 240 ± 110 | 4.9 ± 1.1 | 91 ± 4 | 495 ± 95 | 7.7 ± 1.2 | 95 ± 1 | 490 ± 100 | 11 ± 1.3 | 93 ± 1 | 900 ± 220 | 16.0 ± 2.0 | 93 ± 4 |  | Metabolite formation, medium (liver tissue slices [1]; DEX-treated male rats, PCB 136 5 μM (10 nmol), ND, not detected): 80 ± 37 pmol; Metabolite formation, medium (liver tissue slices [1]; [14]): 115 ± 22 pmol; Metabolite formation, slices (liver tissue slices [1]; [16]): 12 ± 10 pmol; Metabolite formation, slices (liver tissue slices [1]; [17]): 0.3 ± 0.2 ng/mg protein; Metabolite as percent of ΣOH-PCB (liver tissue slices [1]; [18]): 25 ± 16%; Metabolite formation, slices (liver tissue slices [1]; [19]): 50 ± 10 pmol; Metabolite formation, slices (liver tissue slices [1]; [20]): 0.7 ± 0.2 ng/mg protein; Metabolite as percent of ΣOH-PCB (liver tissue slices [1]; naïve control (CTL) male rats): 43 ± 5%; Enantiomeric fraction (EF) (liver tissue slices [2]; liver slices from PB- and DEX-treated male and female rats, racemic PCB 136 5 μM, 2 h, EF = Area E(2)/(Area E(1) + Area E(2)), range over groups): 0.69–0.74
4 | Clc1ccc(Cl)c(-c2c(Cl)ccc(Cl)c2Cl)c1Cl [(−)-PCB 136] |  |  |  |  |  |  |  |  |  |  |  |  | slightly enriched | Sensitization of RyR (ryanodine receptor (RyR)): active
5 | C[C@@H]1C[C@H]2[C@@H]3CCC4=CC(=O)C=C[C@]4(C)[C@@]3(F)[C@@H](O)C[C@]2(C)[C@@]1(O)C(=O)CO [Dexamethasone (DEX), dexamethasone] |  |  |  |  |  |  |  |  |  |  |  |  |  | Liver weight ([3]; female rats): 12.1 ± 0.2 g; Percent change in body weight ([3]; female rats): −12.0 ± 4.4 %; Liver weight ([3]; male rats): 16.8 ± 0.6 g; Percent change in body weight ([3]; male rats): −17.0 ± 0.7 %; LDH release (liver tissue slices [4]; liver tissue slices from DEX pretreated female rats): 19.6 ± 10.4%; LDH release (liver tissue slices [4]; liver tissue slices from DEX pretreated male rats): 10.4 ± 3.6%; CYP1A2 transcript level vs CTL (CYP1A2; liver slices from female rats): not significantly changed; CYP1A2 transcript level vs CTL (CYP1A2; liver slices from male rats): not changed
6 | Oc1cc(Cl)c(-c2c(Cl)ccc(Cl)c2Cl)c(Cl)c1Cl [E(1)-4-OH-PCB] |  |  |  |  |  |  |  |  |  |  |  |  | enriched | 
7 | Oc1cc(Cl)c(Cl)c(-c2c(Cl)ccc(Cl)c2Cl)c1Cl [E(2)-5-OH-PCB] |  |  |  |  |  |  |  |  |  |  |  |  | enriched to a similar extent | 
8 | CCO [ethanol, reference compound] |  |  |  |  |  |  |  |  |  |  |  |  |  | LDH release relative to vehicle controls [5]: significantly increased LDH release
9 | N[C@@H](CCC(=O)O)C(=O)O [glutamate, reference compound] |  |  |  |  |  |  |  |  |  |  |  |  |  | PI uptake [6]: significantly increased PI uptake
